SENP8 block-1: inhibitors of human SENP8 protease | Q96LD8 | recombinant SENP8, Nedd8 substrate fluorescence | inhibition, % at 20 µM | 360,000 tested, 0.64% active; in the data active = inhibition mostly above about 40%, no sharp cut-off; inactive = mostly below about 27%
Target sequence (Q96LD8 whole entry, looked up): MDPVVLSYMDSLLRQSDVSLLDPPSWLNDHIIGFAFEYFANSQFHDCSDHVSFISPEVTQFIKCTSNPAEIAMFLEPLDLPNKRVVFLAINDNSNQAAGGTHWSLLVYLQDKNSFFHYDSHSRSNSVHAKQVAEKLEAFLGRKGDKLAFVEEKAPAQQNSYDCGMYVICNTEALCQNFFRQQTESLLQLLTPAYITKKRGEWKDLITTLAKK
SENP6 inh: blocks the human protease SENP6; AID 2599; Q9GZR1; inhibition, % at 10 µM; 330,000 tested, 1.8% active; Recombinant SENP6 catalytic domain, aminoluciferin luminescence;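 active = inhibition above about 50% at the single tested dose, limit read from the data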;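 also: plate controls were DMSO wells with enzyme for no effect and DMSO wells lacking enzyme for full effect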
SENP7 block: inhibitors of human SENP7 protease; Q9BQF6; recombinant SENP7, Z-RLRGG-aminoluciferin luminescence, 40 min; inhibition, % at 5 µM; 330,000 tested, 1.5% active; AID 434973;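 active = inhibition above about 50% at the single test dose, limit read from the data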;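 also: plate controls were DMSO with enzyme for no effect and no enzyme buffer wells for full effect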
SENP8 block-2: SENP8 protease inhibition; Q96LD8; purified SENP8, Z-RLRGG-aminoluciferin cleavage, luminescence; inhibition, % at 10 µM; 330,000 tested, 1.2% active; in the data active = inhibition above about 50%
SENP1 FRET inh: inhibitors of human SENP1 SUMO protease catalytic domain; recombinant SENP1 catalytic domain, CyPet-SUMO1-YPet FRET cleavage; 360,000 tested, 0.21% active; inhibition, % at 10 µM; Q9P0U3;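 active = inhibition at least 30% at 10 µM, raw YFP signal under a set limit, fluorescence ratio 0.5 to 1.5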;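 also: 0% = enzyme with DMSO and 100% = no enzyme wells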
Target sequence (Q9P0U3 419-644 limits assumed): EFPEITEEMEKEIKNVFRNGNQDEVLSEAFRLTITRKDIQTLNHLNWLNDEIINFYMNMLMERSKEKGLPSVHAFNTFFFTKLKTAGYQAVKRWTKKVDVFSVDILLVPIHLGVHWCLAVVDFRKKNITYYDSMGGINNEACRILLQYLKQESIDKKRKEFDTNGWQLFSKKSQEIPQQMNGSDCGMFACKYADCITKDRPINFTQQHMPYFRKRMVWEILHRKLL
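Material – human SENP1 catalytic domain · Input – SENP1 enzyme, 20 pM final · Compound dosing – single concentration of 10 µM compound, 0.5% DMSO final · Timing – enzyme reaction for 50 min at room temperature, dark · Measured by – FRET fluorescence in CFP and YFP emission channels · Control set – no-enzyme wells low, DMSO-plus-enzyme wells high control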
HSP90 refold inh: HSP90 refolding inhibition in rabbit reticulocyte lysate. luciferase refolding luminescence, 3 h. inhibition, % at 5.6 µM. 290,000 tested, 0.91% active. AID 1789;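 active = inhibition above the screen-wide mean plus 3 SD, computed separately per campaign, cut at about 16% in these data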;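 also: 0% = DMSO wells and 100% = 60 µM geldanamycin wells; inhibitors lower the luminescence because luciferase stays unfolded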
SENP8 confirm: human SENP8 inhibition, confirmed; 6,200 tested, 40% active; Recombinant SENP8, Z-RLRGG-aminoluciferin luminescence, 60 min; shares compounds with SENP7 block; inhibition, % at 12.5 µM;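 active = mean inhibition across replicates above about 50%, limit read from the data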
SENP6 confirm: human SENP6 inhibition, confirmed. inhibition, % at 12.5 µM. recombinant SENP6, Z-RLRGG-aminoluciferin luminescence. shares compounds with SENP7 block. 6,200 tested, 58% active. AID 488915
SENP7 confirm: confirmation of human SENP7 protease inhibitors | shares compounds with SENP7 block | recombinant SENP7, Z-RLRGG-aminoluciferin luminescence, 40 min | inhibition, % at 12.5 µM | 6,200 tested, 69% active | AID 488917
Casp3 SENP sel: caspase-3 inhibition (SENP selectivity assay); shares compounds with SENP7 block; purified caspase-3, Z-DEVD-aminoluciferin luminescence, 60 min; inhibition, % at 12.5 µM; 6,200 tested, 60% active; AID 488918;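 active = mean inhibition above about 50%, limit read from the data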;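 also: plate controls were enzyme with DMSO for no effect and wells without caspase-3 for full effect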
Target sequence (P42574 28-227 limits assumed): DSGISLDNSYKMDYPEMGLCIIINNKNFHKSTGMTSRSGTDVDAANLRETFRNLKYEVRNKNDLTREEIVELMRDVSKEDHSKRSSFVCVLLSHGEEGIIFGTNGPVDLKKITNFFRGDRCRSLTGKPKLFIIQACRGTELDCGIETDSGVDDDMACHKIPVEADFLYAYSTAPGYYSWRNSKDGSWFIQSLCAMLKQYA
SENP luc ctr: luminescence interference (SENP counter-screen); shares compounds with SENP7 block; Pre-incubated SENP8/Z-RLRGG-aminoluciferin, luciferase luminescence interference; inhibition, % at 12.5 µM; 6,200 tested, 39% active; AID 488919;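 active = mean inhibition above about 50% when retested at one dose, limit read from the data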;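 also: plate controls were DMSO wells with completed reaction for no effect and substrate without enzyme for full effect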
Starred values were filed as active, the others as inactive. Rows were chosen to be rich in hits. Some 2.9% of all compounds tested hit in one or more screens of this group.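 The calls were made as follows, unless noted: active = mean inhibition above about 50% in the one-dose retest (limit read from the data); inactive = the rest.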

`Cc1ccccc1-c1noc(-c2ccccc2C(=O)O)n1` gave SENP8 block-1 10, SENP6 inh 8, SENP7 block 3, SENP8 block-2 -7, SENP1 FRET inh 1 and HSP90 refold inh -5.
Screening COc1ccccc1NC(=O)c1cc2ccccc2o/c1=N\O returned SENP8 block-1 13, SENP6 inh 3, SENP7 block 7, SENP8 block-2 -23 and SENP1 FRET inh 2.
O=c1cc(CN2CCOCC2)c2cc(Cl)ccc2o1 was read as SENP8 block-1 15, SENP6 inh -12, SENP7 block -9, SENP8 block-2 -9, SENP1 FRET inh 4 and HSP90 refold inh 1.
Screening Cc1ccc(N=C/C(C(=O)C(F)(F)F)=C(\O)c2ccco2)cc1Cl returned SENP8 block-1 -246, SENP6 inh 68*, SENP7 block 59*, SENP8 block-2 37, SENP1 FRET inh -22, HSP90 refold inh 2, SENP8 confirm -6, SENP6 confirm 0, SENP7 confirm 39, Casp3 SENP sel 18 and SENP luc ctr 54*.
For CCSc1nnc(NC(=O)c2ccc(Br)s2)s1 the results were SENP8 block-1 -44, SENP6 inh -13, SENP7 block 23, SENP8 block-2 -7, SENP1 FRET inh 3 and HSP90 refold inh 0.
Screening CCCN1C(=O)c2ccc(C(=O)Nc3cc(C)ccc3O)cc2C1=O returned SENP8 block-1 12, SENP6 inh -25, SENP7 block 97*, SENP8 block-2 51*, SENP1 FRET inh 3, HSP90 refold inh 13, SENP8 confirm -22, SENP6 confirm 20, SENP7 confirm 52*, Casp3 SENP sel 50* and SENP luc ctr 1.
O=C(CNc1cccc2ccccc12)N/N=C/C(Br)=C/c1ccccc1 was read as SENP8 block-1 -48, SENP6 inh 80*, SENP7 block 39, SENP8 block-2 56*, SENP1 FRET inh -14, HSP90 refold inh 5, SENP8 confirm 10, SENP6 confirm 14, SENP7 confirm 12, Casp3 SENP sel 5 and SENP luc ctr 5.
Cc1ccc(-n2nc3c(n2)/C(=N/O)CC/C3=N\O)cc1 was read as SENP8 block-1 -38, SENP6 inh 26, SENP7 block 78*, SENP8 block-2 66*, SENP1 FRET inh 3, HSP90 refold inh 1, SENP8 confirm 8, SENP6 confirm 2, SENP7 confirm 5, Casp3 SENP sel 2 and SENP luc ctr 4.
Screening CCOC(=O)c1ccccc1N/C=C/C(=O)c1ccccc1 returned SENP8 block-1 -310, SENP6 inh 50*, SENP7 block 31, SENP8 block-2 8, SENP1 FRET inh -55, HSP90 refold inh 0, SENP8 confirm 32, SENP6 confirm 36, SENP7 confirm 64*, Casp3 SENP sel 36 and SENP luc ctr 34.
c1c2c(cc3sc(N4CCOCC4)nc13)OCO2 was read as SENP8 block-1 -2, SENP6 inh 60*, SENP7 block 89*, SENP8 block-2 76*, SENP1 FRET inh -57, HSP90 refold inh 2, SENP8 confirm 85*, SENP6 confirm 86*, SENP7 confirm 99*, Casp3 SENP sel 95* and SENP luc ctr 88*.
For Cc1cccn2cc(-c3ccc(Cl)cc3)nc12 the results were SENP8 block-1 -290, SENP6 inh 95*, SENP7 block 91*, SENP8 block-2 89*, SENP1 FRET inh -1, HSP90 refold inh 10, SENP8 confirm 95*, SENP6 confirm 96*, SENP7 confirm 101*, Casp3 SENP sel 92* and SENP luc ctr 54*.
For CSc1ccc(/C=N/NC(=O)c2cc(O)cc(O)c2)cc1 the results were SENP8 block-1 -169, SENP6 inh 58*, SENP7 block 43, SENP8 block-2 22, SENP1 FRET inh 3, HSP90 refold inh -1, SENP8 confirm 59*, SENP6 confirm 58*, SENP7 confirm 84*, Casp3 SENP sel 65* and SENP luc ctr 65*.
O=C(Nc1nc2c(F)cccc2s1)c1ccc([N+](=O)[O-])o1 was read as SENP8 block-1 4, SENP6 inh 71*, SENP7 block 23, SENP8 block-2 43, SENP1 FRET inh -2, HSP90 refold inh 1, SENP8 confirm -26, SENP6 confirm -19, SENP7 confirm -10, Casp3 SENP sel -3 and SENP luc ctr -7.
For COc1ccc(CNC(=O)CN(C(=O)CCC(=O)Nc2nccs2)c2cccc(C)c2)cc1 the results were SENP8 block-1 24, SENP6 inh -17, SENP7 block 2, SENP8 block-2 -7, SENP1 FRET inh 4 and HSP90 refold inh 0.
Cc1cc(C(=O)NNC(=O)C(C)(C)Oc2ccc(Cl)cc2)c(C)o1 was read as SENP8 block-1 9, SENP6 inh 2, SENP7 block 1, SENP8 block-2 4 and SENP1 FRET inh -2.
For CC(=O)NC(c1ccc(F)c(F)c1)c1nc(-c2ccccc2)cs1 (stereo not drawn) the results were SENP8 block-1 -23 and SENP1 FRET inh 1.
Screening O=S1(=O)CC(O)C(N=Nc2c(O)n(Cc3ccccc3)c3ccccc23)C1 (stereo not drawn) returned SENP8 block-1 18, SENP6 inh -17, SENP7 block -5, SENP8 block-2 -2, SENP1 FRET inh 0 and HSP90 refold inh 2.
CCOC(=O)c1cnc2c(-c3ccccc3)cnn2c1N was read as SENP8 block-1 -293, SENP6 inh -46, SENP7 block 72*, SENP8 block-2 6, SENP1 FRET inh 2, HSP90 refold inh 0, SENP8 confirm 12, SENP6 confirm 19, SENP7 confirm 10, Casp3 SENP sel 13 and SENP luc ctr 1.
Screening O=C(N/N=C\C=C\c1ccc2c(c1)OCO2)c1ccc(F)cc1 returned SENP8 block-1 -375, SENP6 inh 0, SENP7 block -1, SENP8 block-2 -7, SENP1 FRET inh -3 and HSP90 refold inh 3.

High-throughput results as filed in PubChem BioAssay.
